Assay results taken from ChEMBL document CHEMBL3232983, “Discovery of 2-iminobenzimidazoles as potent hepatitis C virus inhibitors with a novel mechanism of action” (Eur J Med Chem, 2014).
Active and inactive are the calls of the source. No cut-off for these calls is given here.

Key:
[1] = Cytotoxicity against human HuH7 cells after 72 hrs by Hoechst 33342 staining-based confocal microscopic analysis; format: cell-based, Huh-7
Procedure, shortened: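 Naïve Huh-7 cells in the HCVcc format were compound-treated for 2 h, then infected. Cytotoxicity was determined at 72 h post-infection. CC50 came from 10-point dose-response curves in duplicate with quadruplicate measurements, fitted by non-linear regression.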

[2] = tested on: Hepatitis C virus; assay: Antiviral activity against cell culture derived Hepatitis C virus expressing NS5A-GFP fusion protein infected in human HuH7 cells assessed as infection rate preincubated for 2 hrs followed by viral inoculation measured after 72 hrs by HTS assay; format: functional, organism-based, Hepacivirus hominis; conditions: Huh-7
Procedure, shortened: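 Naïve Huh-7 cells were exposed to serially diluted compound and inoculated with cell-culture-adapted HCVcc 2 h later. Infection rate was read at 72 h post-infection. EC50 came from 10-point dose-response curves run in duplicate with quadruplicate measurements, fitted by non-linear regression.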

[3] = Selectivity index, ratio of CC50 for human HuH7 cells to EC50 for cell culture derived Hepatitis C virus; format: toxicity, cell-based, Huh-7; conditions: read-out: Ratio CC50/EC50
Procedure, shortened: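 SI is CC50/EC50. Both values come from the same HCVcc assay in naïve Huh-7 cells: compound added 2 h before HCVcc inoculation, infection and cytotoxicity read at 72 h. Each was derived from 10-point dose-response curves in duplicate with quadruplicate measurements.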

[4] = Half life in human liver microsomes at 2 uM; format: ADME
Procedure, shortened: (§1)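 Compound at 2 µM final (0.02% DMSO) was incubated with 0.5 mg/mL liver microsomes in potassium phosphate buffer. Human microsomes were a mixed-gender pool of 200 donors; rat microsomes were from males. Half-life is reported in minutes.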

[5] = Half life in rat liver microsomes at 2 uM; format: ADME; procedure, shortened: as §1
[6] = tested on: Hepatitis C virus; assay: Antiviral activity against Hepatitis C virus infected in human HuH7.5 cells assessed as reduction of secreted infectious viral particles incubated for 48 hrs followed by compound washout measured after 24 hrs; format: functional, organism-based; conditions: Hepacivirus hominis; Huh-7
Procedure, shortened: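 Supernatant-transfer (late-stage) assay. Transfected Huh-7.5 producer cells were treated with serially diluted compound at 37 °C for 48 h, then washed. Supernatant was collected 24 h after the wash, clarified by centrifugation and put onto naïve Huh-7 target cells. HCV RNA replication in the target cells was read at 72 h post inoculation and normalized to the 1% DMSO control (0% inhibition).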

[7] = tested on: Hepatitis C virus; assay: Antiviral activity against Hepatitis C virus infected in human HuH7.5 cells assessed as inhibition of viral RNA replication after 72 hrs; format: functional, organism-based; conditions: Hepacivirus hominis; Huh-7
Procedure, shortened: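 Transiently transfected Huh-7.5 producer cells carrying full-length HCV RNA genomes were plated and left overnight at 37 °C. They were then treated with increasing compound concentrations at 37 °C for 48 h and washed. Viral RNA replication and cytotoxicity in the producer cells were read at 72 h post compound treatment. Data were normalized to the 1% DMSO control, set as 0% inhibition.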

[8] = tested on: Hepatitis C virus; assay: Antiviral activity against Hepatitis C virus pseudotyped lentiviral particle expressing E1/E2 glycoproteins assessed as inhibition of viral attachment and internalization in human HuH7 cells at 3.3 uM preincubated for 1 hr followed by viral inoculation measured after 72 hrs GFP reporter gene assay; format: functional, organism-based; conditions: Hepacivirus hominis, Huh-7
Procedure, shortened: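 Huh-7 target cells were pretreated with 3.3 µM compound for 1 h. Supernatants were replaced at 12 h. GFP expression was scored by confocal microscopy at 72 h post inoculation and normalized to 1% DMSO. Triplicates with quadruple measurements (n = 12).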

[9] = tested on: Vesicular stomatitis virus; assay: Antiviral activity against Vesicular stomatitis virus pseudotyped particle expressing glycoproteins assessed as inhibition of viral attachment and internalization in human HuH7 cells at 3.3 uM preincubated for 1 hr followed by viral inoculation measured after 72 hrs GFP reporter gene assay; format: functional, organism-based; conditions: Huh-7
Procedure, shortened: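 Supernatant replaced at 12 h. At 72 h post inoculation, GFP expression was read by confocal microscopy at 20x. Data normalized to 1% DMSO control (0% inhibition). Triplicates with quadruple measurements (n = 12).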

| SMILES | CC50 at 72 h [1] | EC50 [2] | selectivity ratio [3] | half-life at 2 µM [4] | half-life at 2 µM [5] | Activity [6] | inhibition [7] | inhibition [8] | inhibition [9] |
| --- | --- | --- | --- | --- | --- | --- | --- | --- | --- |
| CCC(=O)Cn1c(=N)n(CCOc2ccc(Cl)cc2)c2ccccc21 | 8500 nM | 2300 nM | – | – | – | – | – | – | – |
| Br.Cn1c(=N)n(CCOc2ccc(Cl)cc2)c2cc(Cl)ccc21 | 9840 nM | 40 nM | 246 | > 1 h | > 1 h | – | – | – | – |
| CCc1ccc(C(=O)Cn2c(=N)n(C)c3ccccc32)cc1 | 9500 nM | 380 nM | 25 | – | – | – | – | – | – |
| Cn1c(=N)n(CCOc2ccc(C(C)(C)C)cc2)c2ccccc21 | 2800 nM | 45 nM | 62 | – | – | – | – | – | – |
| Br.Cn1c(=N)n(CCOc2ccc(Cl)cc2)c2ccc(Cl)cc21 | 4100 nM | 11 nM | 373 | > 1 h | > 1 h | – | – | – | – |
| CCc1ccc(Cn2c(=N)n(C)c3ccccc32)cc1 | 5800 nM | 460 nM | 12.6 | – | – | – | – | – | – |
| Cn1c(=N)n(Cc2ccc(-c3ccccc3)cc2)c2ccccc21 | 2600 nM | 220 nM | 11.8 | – | – | – | – | – | – |
| Cn1c(=NC#N)n(CCOc2ccc(Cl)cc2)c2ccc(Cl)c(Cl)c21 | > 20000 nM | > 20000 nM | – | – | – | – | – | – | – |
| Br.Cn1c(=N)n(CCOc2ccc(Cl)cc2)c2cccc(Cl)c21 | 1500 nM | 3.3 nM | 455 | > 1 h | > 1 h | – | – | – | – |
| Cn1c(=N)n(CC(=O)c2ccc(Cl)cc2)c2ccccc21 | 20000 nM | 73 nM | 274 | – | – | – | – | – | – |
| Cn1c(=N)n(CC(=O)c2ccc(C(C)(C)C)cc2)c2ccccc21 | 8900 nM | 79 nM | 113 | – | – | – | – | – | – |
| CCc1ccc(OCCn2c(=N)n(C)c3ccccc32)cc1 | 8900 nM | 50 nM | 178 | – | – | – | – | – | – |
| Cn1c(=N)n(Cc2ccc(C(C)(C)C)cc2)c2ccccc21 | 5900 nM | 170 nM | 34.7 | – | – | – | – | – | – |
| Nc1nc2ccccc2n1CCOc1ccc(Cl)cc1 | 8900 nM | 4000 nM | – | – | – | – | – | – | – |
| Br.Cc1ccc2c(c1)n(CCOc1ccc(Cl)cc1)c(=N)n2C | 10600 nM | 90 nM | 118 | > 1 h | 0.3 h | – | – | – | – |
| Br.Cn1c(=N)n(CCOc2ccc(Cl)cc2)c2c(Cl)cccc21 | 4300 nM | 9.7 nM | 443 | > 1 h | 0.623 h | – | – | – | – |
| Br.Cc1cccc2c1n(C)c(=N)n2CCOc1ccc(Cl)cc1 | 15000 nM | 130 nM | 115 | > 1 h | 0.41 h | – | – | – | – |
| CCc1cn2c3ccccc3n(CCOc3ccc(Cl)cc3)c2n1 | 20000 nM | 6000 nM | – | – | – | – | – | – | – |
| Cn1c(=N)n(CC(=O)c2ccc3ccccc3c2)c2ccccc21 | 4500 nM | 340 nM | 13 | – | – | – | – | – | – |
| Cn1c(=N)n(CCOc2ccc(-c3ccccc3)cc2)c2ccccc21 | 3400 nM | 200 nM | 17 | – | – | – | – | – | – |
| Br.Cc1ccc2c(c1)n(C)c(=N)n2CCOc1ccc(Cl)cc1 | 2900 nM | 1 nM | 2900 | > 1 h | 0.145 h | – | – | – | – |
| Clc1ccc(OCCN2C3=NCCN3c3ccccc32)cc1 | 20000 nM | 50 nM | – | – | – | – | – | – | – |
| Br.Cn1c(=N)n(CCOc2ccc(Cl)cc2)c2ccccc21 | 7600 nM | 16 nM | 475 | > 1 h | 0.225 h | Dose-dependent effect | Active | Active | inactive |
